This note sets out measurements from ChEMBL document CHEMBL1157912, “Impact of nature and length of linker incorporated in agonists on toll-like receptor 9-mediated immune responses” (J Med Chem, 2010).

In assay [1] the target is T1, Toll-like receptor 9 (Mus musculus) (UniProt Q9EQU3).
T1 sequence (whole entry): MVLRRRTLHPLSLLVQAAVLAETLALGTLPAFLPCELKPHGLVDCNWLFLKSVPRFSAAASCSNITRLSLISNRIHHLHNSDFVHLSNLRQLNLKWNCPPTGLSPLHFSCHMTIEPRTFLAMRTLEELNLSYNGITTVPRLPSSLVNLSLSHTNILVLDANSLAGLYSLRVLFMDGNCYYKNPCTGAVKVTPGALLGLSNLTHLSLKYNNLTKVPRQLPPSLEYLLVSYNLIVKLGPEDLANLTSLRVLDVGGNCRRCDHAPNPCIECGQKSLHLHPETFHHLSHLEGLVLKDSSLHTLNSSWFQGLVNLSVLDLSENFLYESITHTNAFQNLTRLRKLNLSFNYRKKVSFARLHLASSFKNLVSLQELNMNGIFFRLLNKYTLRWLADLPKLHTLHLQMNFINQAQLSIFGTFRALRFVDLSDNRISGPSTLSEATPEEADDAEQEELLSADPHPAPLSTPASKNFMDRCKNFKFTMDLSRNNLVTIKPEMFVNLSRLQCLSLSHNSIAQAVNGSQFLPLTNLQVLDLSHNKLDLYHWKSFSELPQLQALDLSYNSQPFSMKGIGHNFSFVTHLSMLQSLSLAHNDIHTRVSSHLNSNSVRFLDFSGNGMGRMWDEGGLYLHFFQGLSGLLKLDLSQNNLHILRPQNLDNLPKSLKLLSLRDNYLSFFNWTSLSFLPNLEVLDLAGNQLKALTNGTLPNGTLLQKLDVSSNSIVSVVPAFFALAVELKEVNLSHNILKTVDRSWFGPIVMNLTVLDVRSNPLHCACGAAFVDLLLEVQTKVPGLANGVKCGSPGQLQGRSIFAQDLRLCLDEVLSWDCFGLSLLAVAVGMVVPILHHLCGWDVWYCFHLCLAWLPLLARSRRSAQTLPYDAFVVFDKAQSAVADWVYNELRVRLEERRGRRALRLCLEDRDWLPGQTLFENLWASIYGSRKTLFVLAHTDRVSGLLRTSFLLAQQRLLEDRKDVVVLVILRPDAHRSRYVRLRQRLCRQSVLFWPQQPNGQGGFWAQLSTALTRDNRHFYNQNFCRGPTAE
In words: Activation of mouse TLR9 expressed in HEK293 cells assessed as induction of NF-kappaB activity after 18 hrs by SEAP assay. The assay is classed as cell-based. In outline: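 HEK293 cells stably expressing mouse TLR9 were grown in DMEM with 10% heat-inactivated FBS. At 80% confluence they were transiently transfected with a SEAP reporter plasmid (100 ng/well, lipofectamine) for 6 h. Medium was then replaced and agonists were added for 18 h. Supernatant SEAP was read with QuantiBlue substrate at 620-645 nm. Results are expressed as fold NF-κB activity over PBS control.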

In assay [2] the target is T1, Toll-like receptor 9 (Mus musculus). The experiment in a line: Induction of TLR9-mediated IL12 production in C57BL/6 mouse spleen cells after 24 hrs by ELISA. The assay is classed as cell-based. In outline: (§1)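 C57BL/6 mouse spleen cells were cultured with agonists at 0.1, 0.3, 1, 3 and 10 μg/mL for 24 h. Secreted IL-12 and IL-6 in the supernatants were measured by ELISA. Values are averages of triplicate wells from one representative of at least two independent experiments.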

For assay [3] the target is unchanged. The experiment in a line: Induction of TLR9-mediated IL6 production in C57BL/6 mouse spleen cells after 24 hrs by ELISA. The assay is classed as cell-based. In outline:
as §1

For assay [4], the target named is T2, Toll-like receptor 9 (Homo sapiens) (UniProt Q9NR96).
T2 sequence (whole entry): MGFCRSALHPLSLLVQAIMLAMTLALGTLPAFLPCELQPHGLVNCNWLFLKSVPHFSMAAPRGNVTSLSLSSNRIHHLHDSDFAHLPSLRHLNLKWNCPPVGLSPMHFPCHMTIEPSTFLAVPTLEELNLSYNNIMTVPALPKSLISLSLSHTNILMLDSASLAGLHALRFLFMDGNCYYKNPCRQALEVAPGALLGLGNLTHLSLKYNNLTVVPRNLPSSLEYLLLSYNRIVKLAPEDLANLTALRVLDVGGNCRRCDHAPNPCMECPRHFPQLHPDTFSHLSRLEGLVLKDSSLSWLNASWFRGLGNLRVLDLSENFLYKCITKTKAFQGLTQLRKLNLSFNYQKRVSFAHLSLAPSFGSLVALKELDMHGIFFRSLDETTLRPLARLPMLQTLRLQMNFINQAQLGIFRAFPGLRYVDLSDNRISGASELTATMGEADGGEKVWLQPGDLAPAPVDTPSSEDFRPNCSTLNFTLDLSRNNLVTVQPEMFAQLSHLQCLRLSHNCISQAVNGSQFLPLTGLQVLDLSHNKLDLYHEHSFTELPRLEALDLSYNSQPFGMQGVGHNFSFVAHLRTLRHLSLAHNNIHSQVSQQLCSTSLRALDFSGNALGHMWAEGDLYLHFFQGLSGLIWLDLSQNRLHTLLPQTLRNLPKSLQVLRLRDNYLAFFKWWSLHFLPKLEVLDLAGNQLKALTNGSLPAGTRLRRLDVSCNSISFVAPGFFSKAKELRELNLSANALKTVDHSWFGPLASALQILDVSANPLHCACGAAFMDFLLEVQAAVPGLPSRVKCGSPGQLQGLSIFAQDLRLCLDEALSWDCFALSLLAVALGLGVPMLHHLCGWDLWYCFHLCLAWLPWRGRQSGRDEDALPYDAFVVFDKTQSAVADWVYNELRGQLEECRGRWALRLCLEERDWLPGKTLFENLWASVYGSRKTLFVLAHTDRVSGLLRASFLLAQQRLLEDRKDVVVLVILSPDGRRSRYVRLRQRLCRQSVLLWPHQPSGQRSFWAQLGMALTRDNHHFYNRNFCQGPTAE
In words: Induction of TLR9-mediated immune stimulation in human PBMC assessed as IL12 production at 2 ug/ml after 24 hrs by luminex multiplex assay (RVb = 0.00 ng/ml).

Assay [5] concerns the target T2, Toll-like receptor 9 (Homo sapiens). In words: Induction of TLR9-mediated immune stimulation in human PBMC assessed as MIP1alpha production at 10 ug/ml after 24 hrs by luminex multiplex assay (RVb = 0.01 ng/ml).
Assay [6] has the same target. The experiment in a line: Induction of TLR9-mediated immune stimulation in human PBMC assessed as MIP1beta production at 2 ug/ml after 24 hrs by luminex multiplex assay (RVb = 0.03 +/- 0.02 ng/ml).
The target is the same in assay [7]. The experiment in a line: Induction of TLR9-mediated immune stimulation in human PBMC assessed as IP10 production at 10 ug/ml after 24 hrs by luminex multiplex assay (RVb = 0.00 ng/ml).
For assay [8] the target is unchanged. The experiment in a line: Induction of TLR9-mediated immune stimulation in human PBMC assessed as RANTES production at 2 ug/ml after 24 hrs by luminex multiplex assay (RVb = 0.05 +/- 0.04 ng/ml).
Assay [9] has the same target. The experiment in a line: Induction of TLR9-mediated immune stimulation in human PBMC assessed as RANTES production at 10 ug/ml after 24 hrs by luminex multiplex assay (RVb = 0.05 +/- 0.04 ng/ml).

As to `Cc1cn([C@H]2C[C@H](O[C@H]3C[C@@H](O)C[C@@H](OP(=O)(S)O[C@H]4C[C@H](n5cc(C)c(=O)[nH]c5=O)O[C@@H]4COP(=O)(S)O[C@H]4[C@@H](O)[C@H](n5ccc(N)nc5=O)O[C@@H]4COP(=O)(S)O[C@H]4C[C@H](n5cc(C)c(=O)[nH]c5=O)O[C@@H]4COP(=O)(S)O[C@H]4C[C@H](n5cc(C)c(=O)[nH]c5=O)O[C@@H]4COP(=O)(S)O[C@H]4C[C@H](n5ccc6c(=O)[nH]c(N)nc65)O[C@@H]4COP(=O)(S)O[C@H]4[C@@H](O)[C@H](n5ccc(N)nc5=O)O[C@@H]4COP(=O)(S)O[C@H]4C[C@H](n5cc(C)c(=O)[nH]c5=O)O[C@@H]4COP(=O)(S)O[C@H]4[C@@H](O)[C@H](n5cnc6c(=O)[nH]c(N)nc65)O[C@@H]4COP(=O)(S)O[C@H]4C[C@H](n5cc(C)c(=O)[nH]c5=O)O[C@@H]4COP(=O)(S)O[C@H]4[C@@H](O)[C@H](n5ccc(N)nc5=O)O[C@@H]4COP(=O)(S)O[C@H]4C[C@H](n5cc(C)c(=O)[nH]c5=O)O[C@@H]4CO)C3)[C@@H](COP(=O)(S)O[C@H]3[C@@H](O)[C@H](n4ccc(N)nc4=O)O[C@@H]3COP(=O)(S)O[C@H]3C[C@H](n4cc(C)c(=O)[nH]c4=O)O[C@@H]3COP(=O)(S)O[C@H]3C[C@H](n4cc(C)c(=O)[nH]c4=O)O[C@@H]3COP(=O)(S)O[C@H]3C[C@H](n4ccc5c(=O)[nH]c(N)nc54)O[C@@H]3COP(=O)(S)O[C@H]3[C@@H](O)[C@H](n4ccc(N)nc4=O)O[C@@H]3COP(=O)(S)O[C@H]3C[C@H](n4cc(C)c(=O)[nH]c4=O)O[C@@H]3COP(=O)(S)O[C@H]3[C@@H](O)[C@H](n4cnc5c(=O)[nH]c(N)nc54)O[C@@H]3COP(=O)(S)O[C@H]3C[C@H](n4cc(C)c(=O)[nH]c4=O)O[C@@H]3COP(=O)(S)O[C@H]3[C@@H](O)[C@H](n4ccc(N)nc4=O)O[C@@H]3COP(=O)(S)O[C@H]3C[C@H](n4cc(C)c(=O)[nH]c4=O)O[C@@H]3CO)O2)c(=O)[nH]c1=O` (stereo partly drawn), the Activity result in assay [1] was “Dose-dependent effect”; in assay [2], “Dose-dependent effect”; in [3], “Dose-dependent effect”; in [4] it was 0.13 ng/mL; in [5] it was 0.67 ng/mL; in [6], 0.13 ng/mL. In addition, the Activity in assay [7] came out at 0.03 ng/mL; in [8], 0.93 ng/mL; in assay [9], 2.13 ng/mL.

On to `Cc1cn([C@H]2C[C@H](OCCC(O)CCOP(=O)(S)O[C@H]3C[C@H](n4cc(C)c(=O)[nH]c4=O)O[C@@H]3COP(=O)(S)O[C@H]3[C@@H](O)[C@H](n4ccc(N)nc4=O)O[C@@H]3COP(=O)(S)O[C@H]3C[C@H](n4cc(C)c(=O)[nH]c4=O)O[C@@H]3COP(=O)(S)O[C@H]3C[C@H](n4cc(C)c(=O)[nH]c4=O)O[C@@H]3COP(=O)(S)O[C@H]3C[C@H](n4ccc5c(=O)[nH]c(N)nc54)O[C@@H]3COP(=O)(S)O[C@H]3[C@@H](O)[C@H](n4ccc(N)nc4=O)O[C@@H]3COP(=O)(S)O[C@H]3C[C@H](n4cc(C)c(=O)[nH]c4=O)O[C@@H]3COP(=O)(S)O[C@H]3[C@@H](O)[C@H](n4cnc5c(=O)[nH]c(N)nc54)O[C@@H]3COP(=O)(S)O[C@H]3C[C@H](n4cc(C)c(=O)[nH]c4=O)O[C@@H]3COP(=O)(S)O[C@H]3[C@@H](O)[C@H](n4ccc(N)nc4=O)O[C@@H]3COP(=O)(S)O[C@H]3C[C@H](n4cc(C)c(=O)[nH]c4=O)O[C@@H]3CO)[C@@H](COP(=O)(S)O[C@H]3[C@@H](O)[C@H](n4ccc(N)nc4=O)O[C@@H]3COP(=O)(S)O[C@H]3C[C@H](n4cc(C)c(=O)[nH]c4=O)O[C@@H]3COP(=O)(S)O[C@H]3C[C@H](n4cc(C)c(=O)[nH]c4=O)O[C@@H]3COP(=O)(S)O[C@H]3C[C@H](n4ccc5c(=O)[nH]c(N)nc54)O[C@@H]3COP(=O)(S)O[C@H]3[C@@H](O)[C@H](n4ccc(N)nc4=O)O[C@@H]3COP(=O)(S)O[C@H]3C[C@H](n4cc(C)c(=O)[nH]c4=O)O[C@@H]3COP(=O)(S)O[C@H]3[C@@H](O)[C@H](n4cnc5c(=O)[nH]c(N)nc54)O[C@@H]3COP(=O)(S)O[C@H]3C[C@H](n4cc(C)c(=O)[nH]c4=O)O[C@@H]3COP(=O)(S)O[C@H]3[C@@H](O)[C@H](n4ccc(N)nc4=O)O[C@@H]3COP(=O)(S)O[C@H]3C[C@H](n4cc(C)c(=O)[nH]c4=O)O[C@@H]3CO)O2)c(=O)[nH]c1=O` (stereo partly drawn), for which the Activity entry in assay [1] is “Dose-dependent effect”; in assay [2], “Dose-dependent effect”; in assay [3], “Dose-dependent effect”; in [4] it was 0.14 ng/mL; in assay [5], 0.17 ng/mL; in assay [6] it was 0.12 ng/mL. In addition, the Activity was 0.02 ng/mL in assay [7], 0.31 ng/mL in assay [8] and 1.15 ng/mL in assay [9].
